Insulin prom act = TRM-6 insulin promoter activation; TRM-6 cells, insulin promoter eGFP reporter, imaging; plate-scaled: unstimulated 0, stimulated control 100; activation, % at 2 µM; hit rate 0.81% among 130,000;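 active = activation at 2 µM above a set limit, confirmed on inspection of the cell images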;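 note: share of cells whose green reporter signal exceeds an intensity cutoff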
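Test system: human fetal islet-derived TRM-6 cells with tamoxifen-inducible insulin promoter–eGFP reporter; schedule: overnight tamoxifen, then two-day compound incubation at 37 °C; measured by: high-content imaging of fixed cells with Hoechst nuclear stain; evaluation: percent cells above green-intensity threshold, converted to percent activation versus plate controls; control set: stimulated and unstimulated wells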
Active calls of the source: *. The entries come from a sample that favours hits as a whole.

SMILES | Insulin prom act
CN=C(C)c1c(O)c2ccccc2oc1=O | 3.2
CC(NC(=O)c1ccc(-c2cc(C(F)(F)F)ccc2Cl)o1)c1ccccc1 (stereo not given) | -8.3
CCC(C)S(=O)(=O)c1snnc1C (stereo not given) | -8.3
O=C(CCSc1nc(-c2ccco2)cc(C(F)(F)F)n1)N1CCCc2ccccc21 | -90.9
O=C(NCc1nnc(SCC(=O)N2CCOCC2)o1)c1c(F)cccc1Cl | 107.1
Cc1ccc(-n2c(Cl)c(Cl)nc(Cl)c2=O)cc1 | 233.3*
O=C(O)CCc1ccc(-c2cccs2)n1CC(=O)Nc1ccccc1C(F)(F)F | 0.0
CCN1CCN(S(=O)(=O)c2ccc(Cl)c(C(=O)NC(C)(C)C)c2)CC1 | -7.1
CCN1/C(=C/c2ccc3cc(C)ccc3[n+]2CC)Sc2ccccc21 | 170.3
O=C(OCC(=O)N1CCN(C(=O)c2ccco2)CC1)c1cc(-c2cccc(Br)c2)nc2ccccc12 | 7.1
O=C(c1cccc(NS(=O)(=O)c2cccc([N+](=O)[O-])c2)c1)N1CCOCC1 | 0.0
COc1ccc(/C=C2\SC(=O)NC2=S)cc1OC | 9.1
CC(=O)c1cccc(NC(=O)N2CCCC2C(=O)Nc2ccc3c(c2)OCCO3)c1 (stereo not given) | 492.9*
CCSCc1nnc(SCC(=O)Nc2cccc(SC)c2)n1C | 425.0*
CCCC(=O)NC(c1ccco1)c1cc([N+](=O)[O-])c2cccnc2c1O (stereo not given) | 6.7
COc1ccccc1Nc1nc(-c2c(C)nc3ncccn23)cs1 | 116.7
COc1ccc(Br)cc1C(=O)Nc1ccc(N2CCN(S(C)(=O)=O)CC2)cc1 | 356.3
O=C(O)c1cn(Cc2ccccc2)c2ccccc2c1=O | 383.3*
O=C1[C@@H]2[C@H](C(=O)N1Cc1ccco1)[C@H]1C=C[C@@H]2C1 | 7.7
COc1ccc(CCn2c(N3CCOCC3)nc3c2c(=O)[nH]c(=O)n3C)cc1 | 100.0*
COC(=O)Cn1c(C)nc2c(sc3nc(C)cc(C)c32)c1=O | 5.4
Fc1ccc2c(Cl)c(-c3nnc(-c4cccs4)o3)sc2c1 | 3.7
NC(=O)C1(N2CCCCC2)CCN(C(=O)CSc2nc3ccccc3o2)CC1 | 0.0
Clc1ccc(-c2cc(COc3ccc4ccccc4c3)no2)cc1 | 0.0
CC(C)(C)NC(=O)C(c1ccc(O)cc1)N(C(=O)CCC(=O)Nc1nccs1)c1ccc(F)cc1 (stereo not given) | 6.7
SMILES | Insulin prom act
NS(=O)(=O)c1ccc(CCNC(=O)C2CCN(S(=O)(=O)c3cnc[nH]3)CC2)cc1 | 4.5
Cc1cc(NC(=O)COC(=O)COc2ccc3c(c2)CCC3)no1 | 9.1
CCOc1ccc(CN2C(=O)c3ccccc3C2C(=O)NCc2cccnc2)cc1 (stereo not given) | 163.6
Cc1nnsc1C(=O)NC(C)c1ccccc1 (stereo not given) | -8.3
O=c1c2ccccc2nc(-c2ccco2)n1Cc1ccccc1 | 0.0
CN1C(=O)/C(=C/c2ccccc2OCc2cccc(F)c2)N(C)C1=S | 5.1
CCCNC(=O)Cn1c(=O)/c(=C\c2ccc(-c3ccc([N+](=O)[O-])cc3)o2)s/c1=C\C(=O)C(C)(C)C | 270.4*
O=C1C(Cl)=C(NCC2CCCO2)C(=O)N1CCc1ccccc1 (stereo not given) | 608.3*
O=C(CC1C(=O)NC2CCCCC2N1C(=O)c1ccc(F)cc1)Nc1ccccc1 (stereo not given) | 284.6
CC(C)CN1C(=O)/C(=C/c2cccs2)NC1=S | 431.3*
COc1ccc(OC)c(NC(=O)CSc2ncnc3c2cnn3-c2ccccc2Cl)c1 | 209.5
CC(C)CNC(=O)C1CCCN(C(=O)NCc2ccccc2)C1 (stereo not given) | -6.7
COCc1cc(C)nc(OCC(=O)N/N=C/c2ccc(C)o2)c1C#N | 5.9
N#C/C(=C\c1ccc(OC(=O)c2ccc(Br)s2)cc1)c1nc2ccccc2[nH]1 | 9.1
O=C1CCc2nc3sc4c(c3c(=O)n2N1)CCCC4 | 412.5*
COc1ccc(C2C(C(=O)N3CCN(C)CC3)c3cc(OC)c(OC)cc3C(=O)N2C)cc1 (stereo not given) | 0.0
Cc1cccc(-c2nsc(SCC(=O)Nc3nccs3)n2)c1 | 121.4*
O=C(c1cccc(-c2ccc(O)cc2)c1)N1CCN(c2ccc(F)cc2)CC1 | -68.4
Cc1ccc(S(=O)(=O)N2CCN(C(=O)COc3ccc(NC(=O)c4ccco4)cc3)CC2)cc1 | 106.7
Cn1c(CNC(=O)c2ccc(F)cc2)nc2ccccc21 | 0.0
CCn1c(NC)cc(=O)n(C)c1=O | 2.6
NC(=O)c1noc(C(=O)N(CC(=O)NC2CCCC2)Cc2ccc3c(c2)OCO3)c1N | 456.3*
Nn1c(Cc2ccccc2)n[nH]c1=S | 485.7*
CC(=O)NC(Cc1c[nH]c2ccccc12)C(=O)OCC(=O)N1CCCCCC1 (stereo not given) | -5.9
CSc1nsc(SC)c1C(=O)Nc1ccc(C)cc1 | 5.1
SMILES | Insulin prom act
CCOC(=O)CC(NC(=O)Cn1nnc(-c2ccccc2)n1)c1ccc(OC)cc1 (stereo not given) | -5.9
COC(=O)c1sc2cc([N+](=O)[O-])cc(SCC(C)C)c2c1N | 589.7*
O=C(Nc1ccc(Cl)cn1)c1ccc(-c2cc(Cl)ccc2Cl)o1 | 3.3
COc1ccccc1OCc1ccc(C(=O)NC(C)(C)C)o1 | 50.0
Cc1ccc(C(=O)c2cn[nH]c2-c2ccccc2O)cc1 | 0.0
CC(=O)CCn1cnc([N+](=O)[O-])n1 | -7.1
O=C(CNC(=O)c1ccc(Cl)cc1)NCC(F)(F)F | -5.4
Cn1c2ccccc2n2c(=O)c(=O)n(CC(=O)c3ccc(Cl)cc3)nc12 | 3.4
COc1cc(S(=O)(=O)N2CCOCC2)cc(C(=O)c2nccn2C)c1OC | 9.1
CC/C(=C/c1sc2ccccc2[n+]1CC)SC | 0.0
COc1ccc(Br)cc1C(=O)O | -8.8
COC(=O)c1ccc(C(NC(=O)OCc2ccccc2)/C(F)=C/[C@@H](C)C(=O)NCc2ccc(OC)c(OC)c2)cc1 (stereo not given in full) | -4.8
Cc1ccc(C)n1NC(=O)c1cccc(Cl)c1 | -4.3
CCOC(=O)c1ccccc1NC(=O)C(C)Oc1ccccc1 (stereo not given) | -6.5
Cc1ccccc1N1CCN(C(=O)CN2C(=O)c3ccccc3C2=O)CC1 | 0.0
CC1CCN(C(=O)C2CCN(S(=O)(=O)c3cnc[nH]3)CC2)CC1 | 506.3*
O=S(=O)(NC1CCCC1)c1cccc(S(=O)(=O)N2CCC(n3nnc4ccccc43)CC2)c1 | 157.1*
COC(=O)c1ccccc1NC(=O)C12CCC(C)(C(=O)O1)C2(C)C (stereo not given) | 4.5
COc1ccc(C(=O)N/N=C/c2ccc(OC)c(OS(=O)(=O)c3ccccc3)c2)cc1 | -5.1
CC(C)NC(=O)CC(=O)N/N=C/c1ccc(F)cc1 | -6.8
C[C@H](NC(=O)c1ccco1)C(=O)Nc1ccc(S(=O)(=O)N2CCCC2)cc1 | -4.3
O=C(CCCc1cccs1)Nc1nc(-c2ccc(F)cc2)cs1 | -7.4

Source: PubChem BioAssay
